PAFAH2 inh: inhibitors of human PAFAH2 | 340,000 compounds, 0.99% hits | inhibition, % at 3.39 µM | AID 492956 | recombinant PAFAH2, FP-rhodamine activity probe, fluorescence polarization | Q99487;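 active = inhibition above the mean over all tested compounds plus 3 SD, cut at about 30% in these data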;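 also: inhibitors block probe labeling of enzyme so polarization drops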
ARFGAP1 inh: inhibits rat ARF GTPase activating protein 1. inhibition, % at 16.5 µM. 360,000 compounds, 0.26% hits. AID 651572. Arfgap1-stimulated ARF1 GTP hydrolysis, GDP FP detection;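 active = inhibition above a per-plate limit, mean inhibition of low control wells plus 3 SD, cut at about 25% in these data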
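material = rat Arfgap1 catalytic domain, aa 1-136 | also added = human ARF1(Δ1-17)-GTP substrate | compound dosing = one concentration, 16.5 µM, DMSO 1.26% | times = GTP hydrolysis reaction 2 h at 25 °C | measured by = FP, GDP Alexa 633 tracer displaced from anti-GDP antibody, 620/688 nm | evaluation = percent inhibition of Arfgap1-stimulated GTP hydrolysis | replication = single well per compound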
pPAFAH FP inh: pPAFAH (human) enzyme inhibition; Q13093; recombinant pPAFAH, FP-rhodamine probe fluorescence polarization; inhibition, % at 3.39 µM; 330,000 compounds, 1.5% hits; AID 463082;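 active = inhibition above the mean inhibition across the screen plus 3 SD, cut at about 25% in these data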;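 also: inhibitors block binding of the rhodamine activity-based probe so polarization drops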
PAFAH1B2 FP inh: inhibitors of human PAFAH1B2. recombinant PAFAH1B2, FP-rhodamine activity probe, fluorescence polarization. inhibition, % at 3.39 µM. 340,000 compounds, 1.2% hits. AID 492953;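 active = inhibition above the mean of all tested compounds plus 3 SD, cut at about 24% in these data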
ASAP1 GAP inh: ASAP1 ArfGAP inhibition; Q9ULH1; AID 624377; ASAP1-stimulated ARF1 GTP hydrolysis, GDP FP detection; inhibition, % at 16.5 µM; 360,000 compounds, 0.19% hits; in the data active = inhibition above about 25%
Target sequence (Q9ULH1 325-724 limits assumed): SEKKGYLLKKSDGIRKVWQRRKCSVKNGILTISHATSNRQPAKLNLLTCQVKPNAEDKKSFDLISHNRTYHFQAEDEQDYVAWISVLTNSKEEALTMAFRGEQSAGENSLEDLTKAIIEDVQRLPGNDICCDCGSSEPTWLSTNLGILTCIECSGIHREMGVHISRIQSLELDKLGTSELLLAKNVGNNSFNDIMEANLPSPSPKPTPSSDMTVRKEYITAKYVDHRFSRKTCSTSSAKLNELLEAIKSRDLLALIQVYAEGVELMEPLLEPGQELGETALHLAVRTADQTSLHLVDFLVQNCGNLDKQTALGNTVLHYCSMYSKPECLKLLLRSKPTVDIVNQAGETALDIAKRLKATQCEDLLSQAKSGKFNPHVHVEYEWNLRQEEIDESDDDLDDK
PAFAH1B3 FP inh: inhibitors of human PAFAH1B3; Q15102; recombinant PAFAH1B3, FP-rhodamine probe, fluorescence polarization; inhibition, % at 3.39 µM; 340,000 compounds, 0.28% hits;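 active = inhibition above the screen-wide average of all tested compounds plus 3 SD, cut at about 25% in these data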
pPAFAH confirm: confirmation of human plasma PAF acetylhydrolase (pPAFAH) inhibitors. shares compounds with pPAFAH FP inh. recombinant pPAFAH, FP-Rh probe fluorescence polarization. inhibition, % at 3.39 µM. 2,300 compounds, 72% hits. AID 463230;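 active = mean inhibition of the triplicate above the hit cutoff set for the earlier primary screen, cut at about 25% in these data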
Each line names hits and unclear results; the compound was inactive in the other large screens (follow-up assays come after a bar, where shown). Hits are enriched below; roughly 2.8% of the tested compounds scored in any of these assays.

O=C(O)c1cccc2c(-c3ccccc3)c(-c3ccccc3)[nH]c12	pPAFAH FP inh 52, PAFAH1B2 FP inh 48 | pPAFAH confirm 46
O=C1C(Nc2ccccc2)=C/C(=N/S(=O)(=O)c2cccs2)c2ccccc21	PAFAH2 inh 49, pPAFAH FP inh 62, PAFAH1B2 FP inh 38, PAFAH1B3 FP inh 62 (no result: ARFGAP1 inh, ASAP1 GAP inh) | pPAFAH confirm 60
CCCC1Nc2ccc(C(=O)O)cc2C2C=CCC12 (stereo unspecified)	PAFAH2 inh 44, pPAFAH FP inh 46, PAFAH1B3 FP inh 32 (no result: ARFGAP1 inh, ASAP1 GAP inh) | pPAFAH confirm 31
Cc1ccc(CNC(=O)C2CCCCN2S(=O)(=O)c2ccccc2)cc1 (stereo unspecified)	none
O=C(COC(=O)/C=C/c1ccccc1Cl)NC1CC1	none (no result: PAFAH2 inh, pPAFAH FP inh, PAFAH1B2 FP inh, PAFAH1B3 FP inh)
COc1ccc(-c2cnc3c(NC(C)=O)cc(-c4cccc(C(=O)N(C)C)c4)cn23)cc1OC	none (no result: PAFAH2 inh, pPAFAH FP inh, PAFAH1B2 FP inh, PAFAH1B3 FP inh)
CC(=O)c1ccc(N2CCN(C(=O)c3ccc(Cn4c(=S)[nH]c5ccc(N6CCOCC6)cc5c4=O)cc3)CC2)cc1	pPAFAH FP inh 49 | pPAFAH confirm inactive
N#Cc1ccc(CN2CCN(C(=O)C3CC(=O)N(c4ccc5c(c4)OCCO5)C3)CC2)cc1 (stereo unspecified)	none (no result: PAFAH2 inh, pPAFAH FP inh, PAFAH1B2 FP inh, PAFAH1B3 FP inh)
N#C/C(=N\Nc1cccc(C(F)(F)F)c1)C(=O)c1ccsc1	pPAFAH FP inh 37 | pPAFAH confirm 29
O=C(O)c1ccccc1NS(=O)(=O)c1ccc(NN=Cc2ccc(F)cc2)c([N+](=O)[O-])c1	pPAFAH FP inh 58 (no result: ARFGAP1 inh, ASAP1 GAP inh) | pPAFAH confirm 77
O=C(NCC1CCCO1)c1cccc(C(=O)NCC2CCCO2)c1 (stereo unspecified)	none
Cc1csc(=Nc2ccc(S(=O)(=O)N3CCOCC3)cc2)n1Cc1ccco1	pPAFAH FP inh 46 | pPAFAH confirm inactive
Cc1ccc(CNC(=O)Cn2cnc3c(OCc4ccccc4)ncnc32)o1	none
CCNc1ccc(Br)cc(C(=O)/C=C/c2ccc(Cl)cc2Cl)c1=O	PAFAH2 inh 33, pPAFAH FP inh 66 | pPAFAH confirm 34
CC(C)C[C@H]1CN(CCCC[C@H]2CNC(=O)C(=O)N2Cc2ccccc2)C(=O)C(=O)N1Cc1ccccc1	none (no result: PAFAH2 inh, pPAFAH FP inh, PAFAH1B2 FP inh, PAFAH1B3 FP inh)
CCOc1ccc(-n2c(C)cc(C(=O)NS(=O)(=O)c3ccc(C)cc3)c2C)cc1	none
CCc1ccc(NC(=O)C(C)OC(=O)c2cc(=O)[nH]c3ccc(S(=O)(=O)Nc4ccc(F)cc4)cc23)cc1 (stereo unspecified)	pPAFAH FP inh 73 | pPAFAH confirm 56
COc1cc(OC)cc(C(=O)NNC(=O)c2cc3ccccc3cc2O)c1	none (no result: pPAFAH FP inh)
COc1ccc(C(=O)CSc2ccc(-c3ccco3)nn2)cc1	none
COc1cc(/C=N/NC(=O)C(=O)NCC2CCCO2)ccc1O (stereo unspecified)	none
COC(=O)[C@]12C[C@H](CC(=O)N3CCSCC3)C(=O)N(CCC3=CCCCC3)C1=C[C@H](COCc1ccccc1)O[C@@H]2C	none (no result: PAFAH2 inh, pPAFAH FP inh, PAFAH1B2 FP inh, PAFAH1B3 FP inh)
CNc1ccc(Br)cc(C(=O)/C=C/c2ccc3c(c2)OCO3)c1=O	PAFAH2 inh 31, pPAFAH FP inh 45 | pPAFAH confirm 28
O=C(CSc1n[nH]c(-c2ccccc2)n1)c1ccc(O)c(O)c1	pPAFAH FP inh 42 | pPAFAH confirm 68

Screening data deposited in PubChem by The Scripps Research Institute Molecular Screening Center.
